Compound activity: PubChem, Sanford-Burnham Center for Chemical Genomics
Only some compounds are listed: those with a hit (about 1.5% of all), similar ones and a draw of the others.
EBI2 block = blocks human EBI2 receptor beta-arrestin signaling. inhibition, % at 5 µM. EBI2 beta-arrestin recruitment, luminescence, 7a,25-OHC stimulated. 360,000 tested, 0.81% active. AID 651636; in the data active = inhibition above about 38%;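 also: enzyme fragment complementation signal reports receptor beta-arrestin coupling in cells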
Target sequence (P32249 whole entry, looked up, the tested form may be a part): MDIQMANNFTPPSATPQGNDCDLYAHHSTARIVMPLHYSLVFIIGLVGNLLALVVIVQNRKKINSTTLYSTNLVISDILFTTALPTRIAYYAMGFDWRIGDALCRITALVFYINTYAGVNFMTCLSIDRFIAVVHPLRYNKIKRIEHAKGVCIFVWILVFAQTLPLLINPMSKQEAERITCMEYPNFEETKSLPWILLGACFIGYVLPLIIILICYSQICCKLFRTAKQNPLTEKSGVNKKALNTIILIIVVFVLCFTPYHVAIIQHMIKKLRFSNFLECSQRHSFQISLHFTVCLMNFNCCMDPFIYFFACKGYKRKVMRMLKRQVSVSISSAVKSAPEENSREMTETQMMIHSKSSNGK
APJ agonist = APJ receptor agonism; AID 2520; P35414; 330,000 tested, 0.11% active; CHO-K1 APJ PathHunter beta-arrestin, luminescence; 0% DMSO wells, 100% apelin; activation, % at 20 µM;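 active = activation more than six SD over the plate average, tested at 20 µM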
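system = engineered CHO-K1 APJ arrestin reporter cells | input = 1000 cells per well | timing = overnight seeding, 90 min compound at 25 °C, 1 h detection | measured by = enzyme-fragment complementation luminescence | read-out = beta-arrestin recruitment to APJ as agonist activity, luminescent signal | control set = negative DMSO alone, positive Apelin-13 at 10 nM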
APJ antagonist = APJ receptor antagonism. P35414. CHO-K1 APJ beta-arrestin complementation, luminescence. inhibition, % at 20 µM. 330,000 tested, 0.32% active;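 active = inhibition above about 40% at 20 µM, limit read from the data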;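 also: cells challenged with 10 nM apelin-13 agonist together with compound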
CCR6 antagonist = blocks CCL20-driven beta-arrestin recruitment at human CCR6. CHO-K1 CCR6 PathHunter beta-arrestin, luminescence, CCL20-stimulated. 340,000 tested, 0.49% active. P51684. inhibition, % at 20 µM;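 active = compounds whose inhibition of the agonist-driven luminescence signal at 20 µM reaches about 50%, limit read from the data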;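 also: cells stimulated with CCL20 at 14 nM final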
CXCR6 block = inhibitors of human CXCR6 receptor. O00574. CHO-K1 PathHunter CXCR6 beta-arrestin, luminescence. inhibition, % at 20 µM. 360,000 tested, 0.36% active. AID 602244; in the data active = inhibition above about 34%, passing the limit was not always enough;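 also: antagonist mode with CXCL16 agonist at 10 nM final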
EBI2 conf = confirmation of human EBI2 receptor antagonists. inhibition, % at 5 µM. shares compounds with EBI2 block. EBI2 beta-arrestin luminescence, 7a,25-OHC antagonism. 2,400 tested, 29% active;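 active = inhibition of at least 50%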
EBI2 agonist = activates EBI2, counter-screen for EBI2 antagonists; shares compounds with EBI2 block; EBI2-expressing cells, agonist mode, luminescence, 60 min; 0% vehicle, 100% 7α,25-dihydroxycholesterol control; activation, % at 5 µM; 2,400 tested, under 10 active; AID 652000;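 active = activation of at least 50%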
bGal counter = counter-screen for EBI2 antagonists: E. coli beta-galactosidase inhibition; AID 652176; 2,400 tested, 1% active; purified beta-galactosidase, luminescent Galacton Star, 15 min; inhibition, % at 5 µM; shares compounds with EBI2 block;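 active = replicate-average signal at least 3 plate SD below neutral wells, shown as high inhibition, flagging enzyme-inhibiting false positives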;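 also: higher means stronger loss of beta-gal luminescence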
Hits are given with their value.

COc1ccccc1CNC(=O)COC(=O)c1ccc([N+](=O)[O-])o1 was read as EBI2 block inactive, APJ agonist inactive, APJ antagonist inactive, CCR6 antagonist inactive and CXCR6 block inactive.
COc1ccc(C(C)=O)cc1CSc1nc2ccccc2c(=O)n1-c1ccccc1C was read as EBI2 block 44, APJ agonist inactive, APJ antagonist inactive, CCR6 antagonist inactive, CXCR6 block inactive, EBI2 conf inactive, EBI2 agonist inactive and bGal counter inactive.
`COc1ccc(C(=O)OCC(=O)NC2CCCC2)c(OC)c1` gave EBI2 block inactive, APJ agonist inactive, APJ antagonist inactive, CCR6 antagonist inactive and CXCR6 block inactive.
Screening Cc1ccc(C2CCN(C(=O)Nc3ccc(F)cc3)C2)cc1 (stereo not drawn) returned EBI2 block 71, APJ agonist inactive, APJ antagonist inactive, CCR6 antagonist inactive, CXCR6 block inactive, EBI2 conf 54, EBI2 agonist inactive and bGal counter inactive.
Screening O=C(NCc1ccc(-c2nc3ccccc3s2)cc1)c1ccc(Br)o1 returned EBI2 block inactive, APJ agonist inactive, APJ antagonist inactive, CCR6 antagonist inactive and CXCR6 block inactive.
Screening COc1cc(/C=C/C(=O)Nc2nnc(CC(C)(C)C)s2)cc(OC)c1OC returned EBI2 block inactive, APJ agonist inactive, APJ antagonist inactive, CCR6 antagonist inactive and CXCR6 block inactive.
For COc1ccc(N(CC(=O)NCCSc2ccccn2)S(=O)(=O)c2ccccc2)c(OC)c1 the results were EBI2 block inactive, APJ agonist inactive, APJ antagonist inactive, CCR6 antagonist inactive and CXCR6 block inactive.
`COc1ccc2oc(C(=O)N3CCN(C/C=C/c4ccccc4)CC3)c(C)c2c1` gave EBI2 block 46, APJ agonist inactive, APJ antagonist inactive, CCR6 antagonist inactive, CXCR6 block inactive, EBI2 conf inactive, EBI2 agonist inactive and bGal counter inactive.
`Cc1ccc(-c2cn3c(=O)cc(C)[nH]c3n2)cc1` gave EBI2 block inactive, APJ agonist inactive, APJ antagonist inactive, CCR6 antagonist inactive and CXCR6 block inactive.
For COc1ccc(N2CCN(C(=O)c3cc(=O)c4cc(C)cc(C)c4o3)CC2)cc1 the results were EBI2 block 80, APJ agonist inactive, APJ antagonist inactive, CCR6 antagonist inactive, CXCR6 block inactive, EBI2 conf 84, EBI2 agonist inactive and bGal counter inactive.
For COc1ccc(C(c2nnnn2Cc2ccccc2)N2CCN(C/C=C/c3ccccc3)CC2)cc1 (stereo not drawn) the results were EBI2 block 50, CXCR6 block inactive, EBI2 conf inactive, EBI2 agonist inactive and bGal counter inactive.
Cc1cccc(Oc2ncnc3oc(-c4ccccc4)cc23)c1C was read as EBI2 block 67, APJ agonist inactive, APJ antagonist inactive, CCR6 antagonist inactive, CXCR6 block inactive, EBI2 conf inactive, EBI2 agonist inactive and bGal counter inactive.
For Cc1ccc2c(C)c(C(=O)N3CCC(O)(c4ccccc4)CC3)oc2c1C the results were EBI2 block inactive, APJ agonist inactive, APJ antagonist inactive, CCR6 antagonist inactive and CXCR6 block inactive.
Screening COc1ccc(C(=O)c2ccc(N3CCN(C(=O)c4ccc(F)cc4)CC3)c(F)c2)cc1Br returned EBI2 block 65.2, APJ agonist inactive, APJ antagonist inactive, CCR6 antagonist inactive, CXCR6 block inactive, EBI2 conf inactive, EBI2 agonist inactive and bGal counter inactive.
Screening COc1ccc(N2CCN(C(=O)c3cc(=O)c4cc(C)c(C)cc4o3)CC2)cc1 returned EBI2 block 92, APJ agonist inactive, APJ antagonist inactive, CCR6 antagonist inactive, CXCR6 block inactive, EBI2 conf 87, EBI2 agonist inactive and bGal counter inactive.
`O=C(O)C1C2CCC(C2)C1C(=O)Nc1ccccc1` (stereo not drawn) gave EBI2 block inactive, APJ agonist inactive, APJ antagonist inactive, CCR6 antagonist inactive and CXCR6 block inactive.
N/C(Cc1ccc(Cl)cc1)=N\OC(=O)c1ccc2ccccc2c1 was read as EBI2 block 48, APJ agonist inactive, APJ antagonist inactive, CCR6 antagonist inactive, CXCR6 block inactive, EBI2 conf inactive, EBI2 agonist inactive and bGal counter inactive.
CC(C)C(NS(=O)(=O)c1ccccc1)C(=O)OCC(=O)NNC(=O)c1ccccc1 (stereo not drawn) was read as EBI2 block 53, APJ agonist inactive, APJ antagonist inactive, CCR6 antagonist inactive, CXCR6 block inactive, EBI2 conf inactive, EBI2 agonist inactive and bGal counter inactive.
`O=C1/C(=C\c2cccc(O)c2)SC(=S)N1Cc1ccccc1` gave EBI2 block inactive, APJ agonist inactive, APJ antagonist inactive, CCR6 antagonist inactive and CXCR6 block inactive.
For Cc1c(N2C(=O)/C(=C3/C(=O)N(C)c4ccccc43)SC2=S)c(=O)n(-c2ccccc2)n1C the results were EBI2 block inactive, APJ agonist inactive, APJ antagonist inactive, CCR6 antagonist inactive and CXCR6 block inactive.
CC(=O)c1cccc(OC(=O)c2cc(S(=O)(=O)N3CCOCC3)ccc2N2CCCC2)c1 was read as EBI2 block inactive, APJ agonist inactive, APJ antagonist inactive, CCR6 antagonist inactive and CXCR6 block inactive.
`COc1ccc(-c2sc3ccc(N4CCOCC4)cc3c2C#CCO)cc1` gave EBI2 block inactive, APJ agonist inactive, APJ antagonist inactive, CCR6 antagonist inactive and CXCR6 block inactive.
`COc1cc(S(=O)(=O)N2CCCCC2)ccc1NC(=O)c1ccccc1Cl` gave EBI2 block inactive, APJ agonist inactive, APJ antagonist inactive, CCR6 antagonist inactive and CXCR6 block inactive.
For Cc1ccc([C@H]2N[C@]3(CCCN(Cc4ccc(Br)cc4)C3=O)[C@H]3C(=O)N(C)C(=O)[C@@H]23)cc1 the results were EBI2 block inactive and CXCR6 block inactive.
For NC(=O)C1CCN(C(=O)c2ccc(Cl)c(NC(=O)c3cccs3)c2)CC1 the results were EBI2 block inactive and CXCR6 block inactive.
Screening COc1ccc(Cl)cc1NC(=O)CN(C)C(=O)Cc1ccc(-c2ccccc2)cc1 returned EBI2 block inactive, APJ agonist inactive, APJ antagonist inactive, CCR6 antagonist inactive and CXCR6 block inactive.
For CCOc1cc(/C=N/NC(=O)c2ccc(CN3CCOCC3)cc2)ccc1OCc1ccccc1 the results were EBI2 block 55, APJ agonist inactive, APJ antagonist inactive, CCR6 antagonist inactive, CXCR6 block inactive, EBI2 conf 60, EBI2 agonist inactive and bGal counter inactive.
`COc1ccc(NC(=O)c2cc(S(=O)(=O)N3CCc4ccccc43)cn2C)cc1` gave EBI2 block inactive, APJ agonist inactive, APJ antagonist inactive, CCR6 antagonist inactive and CXCR6 block inactive.
